Experimental data as given in ChEMBL document CHEMBL5096226, “Structure-Activity Relationship Study of Momordica Saponin II Derivatives as Vaccine Adjuvants” (J Med Chem, 2022).
Calls of active or inactive are those of the source.

Assays:
Assay type in all cases: functional, organism-based
Mus musculus [1] = assay: Immuno-adjuvant activity in BALB/c mouse assessed as increase in anti-OVA IgG antibody in serum at 50 ug, sc administered on day 0, 14 and 28 and measured at 2, 4 and 6 weeks in presence of chicken egg ovalbumin by ELISA; conditions: dose 50.0 µg, time 2-6 weeks
How it was run: (§1)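 Female BALB/c mice (8–10 wk, six per group) immunized s.c. with OVA 20 μg ± adjuvant on days 0, 14, 28. Tail-vein serum taken before each dose and 2 wk after the last. ELISA on OVA-coated (0.1 μg/mL) plates in borate saline pH 8.2. Twofold serum dilutions in duplicate, overnight at 4 °C. HRP anti-mouse IgG/subclass applied 4 h, OPD substrate, read at 490 nm. Concentrations from reference-serum standard curves (4-parameter fit).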

Mus musculus [2] = assay: Immuno-adjuvant activity in BALB/c mouse assessed as increase in anti-OVA IgG1 antibody in serum at 100 ug, sc administered on day 0, 14 and 28 and measured at 4 weeks in presence of chicken egg ovalbumin by ELISA; conditions: dose 100.0 µg; how it was run: as §1
Mus musculus [3] = assay: Immuno-adjuvant activity in BALB/c mouse assessed as increase in anti-OVA Ig2a antibody in serum at 100 ug, sc administered on day 0, 14 and 28 and measured at 4 and 6 weeks in presence of chicken egg ovalbumin by ELISA; conditions: dose 100.0 µg, time 4-6 weeks; how it was run: as §1
Splenocyte [4] = assay: Immuno-adjuvant activity in BALB/c mouse Splenocyte assessed as increase in CD8+ T cells at 100 ug, sc administered on day 0, 14 and 28 and measured at week 6 post immunization by flow cytometry analysis; conditions: dose 100.0 µg, time 6.0 weeks
How it was run: (§2)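 Female BALB/c mice (8–10 wk, six per group) given OVA 20 μg s.c. with adjuvant on days 0, 14, 28; spleens taken at week 6. Splenocytes stained with viability dye, Fc-blocked, surface-stained 30 min. For intracellular cytokines, cells stimulated 5 h with leukocyte activation cocktail plus GolgiPlug, then fixed/permeabilized. IL-21 detected with IL-21R Fc chimera. All steps at 4 °C. Read as MFI, mean ± SEM.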

Splenocyte [5] = assay: Immuno-adjuvant activity in BALB/c mouse Splenocyte assessed as increase in CD4+ T cells at 100 ug, sc administered on day 0, 14 and 28 and measured at week 6 post immunization by flow cytometry analysis; conditions: dose 100.0 µg, time 6.0 weeks; how it was run: as §2
Mus musculus [6] = assay: Immuno-adjuvant activity in BALB/c mouse Splenocyte assessed as increase in CD4+ surface expression of PD-1 at 50 ug, sc administered on day 0, 14 and 28 and measured at week 6 post immunization by flow cytometry analysis; conditions: dose 50.0 µg, time 6.0 weeks; how it was run: as §2
Mus musculus [7] = assay: Immuno-adjuvant activity in BALB/c mouse assessed as increase in IL-4 expressing CD4+ effector T cells in spleen at 100 ug, sc administered on day 0, 14 and 28 and measured at week 6 post immunization by flow cytometry analysis; conditions: T-cell, dose 100.0 µg, time 6.0 weeks; how it was run: as §2
Mus musculus [8] = assay: Immuno-adjuvant activity in BALB/c mouse assessed as increase in IL-21 expressing CD4+ effector T cells in spleen at 100 ug, sc administered on day 0, 14 and 28 and measured at week 6 post immunization by flow cytometry analysis; conditions: T-cell, dose 100.0 µg, time 6.0 weeks; how it was run: as §2
Mus musculus [9] = assay: Immuno-adjuvant activity in BALB/c mouse assessed as increase in follicular helper T cells in spleen at 100 ug, sc administered on day 0, 14 and 28 and measured at week 6 post immunization by flow cytometry analysis; conditions: T-cell, dose 100.0 µg, time 6.0 weeks
How it was run: (§3)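 Female BALB/c mice (8–10 wk, six per group), OVA 20 μg s.c. plus adjuvant on days 0, 14, 28; spleens collected week 6. Single-cell splenocyte suspensions stained and analysed by flow cytometry. TFH gated PD-1+Bcl6+Foxp3−CD4+CD3+, TFR PD-1+Bcl6+Foxp3+CD4+CD3+, dark zone GC B cells CXCR4hiCD86loFas+GL-7+CD19+. Steps at 4 °C. Mean ± SEM; unpaired t tests.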

Mus musculus [10] = assay: Immuno-adjuvant activity in BALB/c mouse assessed as increase in CD19+ B cells in spleen at 100 ug, sc administered on day 0, 14 and 28 and measured at week 6 post immunization by flow cytometry analysis; conditions: dose 100.0 µg, time 6.0 weeks; how it was run: as §3
Mus musculus [11] = assay: Immuno-adjuvant activity in BALB/c mouse assessed as increase in ratio of TFH to TFR cells at 100 ug, sc administered on day 0, 14 and 28 and measured at week 6 post immunization by flow cytometry analysis; conditions: dose 100.0 µg, time 6.0 weeks; how it was run: as §3
Mus musculus [12] = assay: Immuno-adjuvant activity in BALB/c mouse assessed as reduction in TFR cells in spleen at 100 ug, sc administered on day 0, 14 and 28 and measured at week 6 post immunization by flow cytometry analysis; conditions: dose 100.0 µg, time 6.0 weeks; how it was run: as §3
Mus musculus [13] = assay: Immuno-adjuvant activity in BALB/c mouse assessed as increase in dark zone B cells at 100 ug, sc administered on day 0, 14 and 28 and measured at week 6 post immunization by flow cytometry analysis; conditions: dose 100.0 µg, time 6.0 weeks; how it was run: as §3
Mus musculus [14] = assay: Immuno-adjuvant activity in BALB/c mouse assessed as increase in anti-OVA IgG antibody in serum at 20 ug, sc administered on day 0, 14 and 28 and measured at 2, 4 and 6 weeks in presence of chicken egg ovalbumin by ELISA; conditions: dose 20.0 µg, time 2-6 weeks; how it was run: as §1
Mus musculus [15] = assay: Immuno-adjuvant activity in BALB/c mouse assessed as increase in anti-OVA IgG2a antibody in serum at 20 ug, sc administered on day 0, 14 and 28 and measured at 2 weeks in presence of chicken egg ovalbumin by ELISA; conditions: dose 20.0 µg; how it was run: as §1
Mus musculus [16] = assay: Immuno-adjuvant activity in BALB/c mouse assessed as increase in anti-OVA Ig2a antibody in serum at 20 ug, sc administered on day 0, 14 and 28 and measured at 4 and 6 weeks in presence of chicken egg ovalbumin by ELISA; conditions: dose 20.0 µg, time 4-6 weeks; how it was run: as §1
Mus musculus [17] = assay: Immuno-adjuvant activity in BALB/c mouse Splenocyte assessed as increase in CD8+ T cells at 20 ug, sc administered on day 0, 14 and 28 and measured at week 6 post immunization by flow cytometry analysis; conditions: dose 20.0 µg, time 6.0 weeks; how it was run: as §2
Mus musculus [18] = assay: Immuno-adjuvant activity in BALB/c mouse Splenocyte assessed as increase in CD4+ T cells at 20 ug, sc administered on day 0, 14 and 28 and measured at week 6 post immunization by flow cytometry analysis; conditions: dose 20.0 µg, time 6.0 weeks; how it was run: as §2
Mus musculus [19] = assay: Immuno-adjuvant activity in BALB/c mouse assessed as increase in IL-4 expressing CD4+ effector T cells in spleen at 20 ug, sc administered on day 0, 14 and 28 and measured at week 6 post immunization by flow cytometry analysis; conditions: T-cell, dose 20.0 µg, time 6.0 weeks; how it was run: as §2
Mus musculus [20] = assay: Immuno-adjuvant activity in BALB/c mouse assessed as increase in IL-21 expressing CD4+ effector T cells in spleen at 20 ug, sc administered on day 0, 14 and 28 and measured at week 6 post immunization by flow cytometry analysis; conditions: T-cell, dose 20.0 µg, time 6.0 weeks; how it was run: as §2
Mus musculus [21] = assay: Immuno-adjuvant activity in BALB/c mouse assessed as increase in follicular helper T cells in spleen at 20 ug, sc administered on day 0, 14 and 28 and measured at week 6 post immunization by flow cytometry analysis; conditions: T-cell, dose 20.0 µg, time 6.0 weeks; how it was run: as §3
Mus musculus [22] = assay: Immuno-adjuvant activity in BALB/c mouse assessed as increase in CD19+ B cells in spleen at 20 ug, sc administered on day 0, 14 and 28 and measured at week 6 post immunization by flow cytometry analysis; conditions: dose 20.0 µg, time 6.0 weeks; how it was run: as §3
Mus musculus [23] = assay: Immuno-adjuvant activity in BALB/c mouse assessed as increase in ratio of TFH to TFR cells at 20 ug, sc administered on day 0, 14 and 28 and measured at week 6 post immunization by flow cytometry analysis; conditions: dose 20.0 µg, time 6.0 weeks; how it was run: as §3
Mus musculus [24] = assay: Immuno-adjuvant activity in BALB/c mouse assessed as reduction in TFR cells in spleen at 20 ug, sc administered on day 0, 14 and 28 and measured at week 6 post immunization by flow cytometry analysis; conditions: dose 20.0 µg, time 6.0 weeks; how it was run: as §3
Mus musculus [25] = assay: Immuno-adjuvant activity in BALB/c mouse assessed as increase in dark zone B cells at 20 ug, sc administered on day 0, 14 and 28 and measured at week 6 post immunization by flow cytometry analysis; conditions: dose 20.0 µg, time 6.0 weeks; how it was run: as §3

Measured: Activity

C[C@@H]1O[C@@H](O[C@H]2[C@H](O)[C@@H](C(=O)NCCCCCCCCCCC(=O)OCc3ccccc3)O[C@@H](O[C@H]3CC[C@]4(C)[C@H]5CC=C6[C@@H]7CC(C)(C)CC[C@]7(C(=O)O[C@@H]7O[C@H](C)[C@H](O)[C@H](O)[C@H]7O[C@@H]7O[C@@H](C)[C@H](O[C@@H]8OC[C@@H](O)[C@H](O)[C@H]8O)[C@@H](O[C@@H]8O[C@H](CO)[C@@H](O)[C@H](O[C@@H]9OC[C@@H](O)[C@H](O)[C@H]9O)[C@H]8O)[C@H]7O)[C@H](O)C[C@@]6(C)[C@]5(C)CC[C@H]4[C@]3(C)C=O)[C@@H]2O[C@@H]2O[C@H](CO)[C@H](O)[C@H](O)[C@H]2O)[C@H](O)[C@H](O)[C@H]1O
active: Mus musculus [1] | Mus musculus [2] | Mus musculus [3] | Splenocyte [4] | Splenocyte [5] | Mus musculus [6] | Mus musculus [7] | Mus musculus [8] | Mus musculus [9] | Mus musculus [10] | Mus musculus [11] | Mus musculus [12] | Mus musculus [13]

CC[C@H](C)[C@H](C[C@H](O)CC(=O)O[C@@H]1[C@H](O)[C@@H](O[C@@H]2O[C@@H](C)[C@H](O[C@@H]3OC[C@@H](O)[C@H](O[C@@H]4OC[C@](O)(CO)[C@H]4O)[C@H]3O)[C@@H](O)[C@H]2O)[C@H](OC(=O)[C@]23CCC(C)(C)C[C@H]2C2=CC[C@@H]4[C@@]5(C)CC[C@H](O[C@@H]6O[C@H](C(=O)O)[C@@H](O)[C@H](O[C@@H]7OC[C@@H](O)[C@H](O)[C@H]7O)[C@H]6O[C@@H]6O[C@H](CO)[C@H](O)[C@H](O)[C@H]6O)[C@@](C)(C=O)[C@@H]5CC[C@@]4(C)[C@]2(C)C[C@H]3O)O[C@@H]1C)OC(=O)C[C@@H](O)C[C@H](O[C@@H]1O[C@@H](CO)[C@H](O)[C@H]1O)[C@@H](C)CC
active: Mus musculus [14] | Mus musculus [15] | Mus musculus [16] | Mus musculus [17] | Mus musculus [18] | Mus musculus [19] | Mus musculus [20] | Mus musculus [21] | Mus musculus [22] | Mus musculus [23] | Mus musculus [24] | Mus musculus [25]
